Assay results taken from ChEMBL document CHEMBL3351780, “Novel hybrids of metronidazole and quinolones: synthesis, bioactive evaluation, cytotoxicity, preliminary antimicrobial mechanism and effect of metal ions on their transportation by human serum albumin” (Eur J Med Chem, 2014).
Converted amounts (≈) assume the structure as drawn.

Legend:
Type in all cases: functional
Pichia norvegensis = assay: Antifungal activity against Candida mycoderma after 24 hrs by microbroth dilution method
Bacillus spizizenii = assay: Antibacterial activity against Bacillus subtilis ATCC 6633 by two-fold serial dilution method
Method in brief: (§1)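 Standard two-fold serial dilution in 96-well microtest plates following NCCLS. Top dilutions printed as 32, 16, 8, 4, 2, 1, 0.5 ug/mL. Wells inoculated and held at 37 °C for 24 h. Growth judged visually and by spectrophotometer, in triplicate. MIC is the lowest concentration giving complete growth inhibition.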

[1] = Antibacterial activity against Eberthella typhosa by two-fold serial dilution method
Method in brief: (§2)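 MIC read as the lowest concentration giving complete growth inhibition. Two-fold serial dilutions were made in 96-well plates following NCCLS, giving a series down to 0.5 µg/mL (…32, 16, 8, 4, 2, 1, 0.5). Plates were inoculated and incubated at 37 °C for 24 h. A DMSO-with-inoculum control without drug was included. Growth was monitored visually and spectrophotometrically, in triplicate.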

Staphylococcus aureus [2] = assay: Antibacterial activity against methicillin-resistant Staphylococcus aureus N315 by two-fold serial dilution method; method in brief: as §2
Micrococcus luteus = assay: Antibacterial activity against Micrococcus luteus by two-fold serial dilution method; method in brief: as §1
Shigella dysenteriae = assay: Antibacterial activity against Shigella dysenteriae by two-fold serial dilution method; method in brief: as §2
Pseudomonas aeruginosa = assay: Antibacterial activity against Pseudomonas aeruginosa by two-fold serial dilution method; method in brief: as §1
Cyberlindnera jadinii = assay: Antifungal activity against Candida utilis after 24 hrs by microbroth dilution method; settings: Williopsis jadinii
Method in brief: (§3)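 Spore suspension prepared in sterile distilled water from one-day-old cultures on Sabouraud agar, final 1-5 x 10^3 spores/mL. Compounds were serially diluted in RPMI 1640 to give eleven dilutions. Incubation at 35 °C for 24 h. Growth read visually and spectrophotometrically, in triplicate. MIC is the lowest concentration with complete inhibition.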

Saccharomyces cerevisiae = assay: Antifungal activity against Saccharomyces cerevisiae after 24 hrs by microbroth dilution method; method in brief: as §3
Candida albicans = assay: Antifungal activity against Candida albicans ATCC 76615 after 24 hrs by microbroth dilution method; settings: ATCC 76615, 24 h; method in brief: as §3
Staphylococcus aureus [3] = assay: Antibacterial activity against Staphylococcus aureus ATCC 25923 by two-fold serial dilution method; method in brief: as §1
Escherichia coli = assay: Antibacterial activity against Escherichia coli DH52 by two-fold serial dilution method; method in brief: as §1

Compound	MIC (Pichia norvegensis)	MIC (Bacillus spizizenii)	MIC [1]	MIC (Staphylococcus aureus [2])	MIC (Micrococcus luteus)	MIC (Shigella dysenteriae)	MIC (Pseudomonas aeruginosa)	MIC (Cyberlindnera jadinii)	MIC (Saccharomyces cerevisiae)	MIC (Candida albicans)	MIC (Staphylococcus aureus [3])	MIC (Escherichia coli)
CCOC(=O)c1cn(CC2CO2)c2ccc(F)cc2c1=O (racemic)	8 µg/mL (≈ 27.5 µM)	64 µg/mL (≈ 220 µM)	8 µg/mL (≈ 27.5 µM)	–	–	–	–	–	–	–	–	–
CCOC(=O)c1cn(CC(O)Cn2c([N+](=O)[O-])cnc2C)c2c(F)cccc2c1=O (racemic)	128 µg/mL (≈ 306 µM)	16 µg/mL (≈ 38.2 µM)	4 µg/mL (≈ 9.56 µM)	8 µg/mL (≈ 19.1 µM)	8 µg/mL (≈ 19.1 µM)	8 µg/mL (≈ 19.1 µM)	16 µg/mL (≈ 38.2 µM)	512 µg/mL (≈ 1220 µM)	256 µg/mL (≈ 612 µM)	128 µg/mL (≈ 306 µM)	32 µg/mL (≈ 76.5 µM)	16 µg/mL (≈ 38.2 µM)
CCOC(=O)c1cn(CC(O)Cn2c([N+](=O)[O-])cnc2C)c2cc(Cl)c(F)cc2c1=O (racemic)	128 µg/mL (≈ 283 µM)	8 µg/mL (≈ 17.7 µM)	8 µg/mL (≈ 17.7 µM)	4 µg/mL (≈ 8.83 µM)	128 µg/mL (≈ 283 µM)	16 µg/mL (≈ 35.3 µM)	32 µg/mL (≈ 70.7 µM)	256 µg/mL (≈ 565 µM)	16 µg/mL (≈ 35.3 µM)	128 µg/mL (≈ 283 µM)	64 µg/mL (≈ 141 µM)	64 µg/mL (≈ 141 µM)
CCOC(=O)c1cn(CC(O)Cn2c([N+](=O)[O-])cnc2C)c2c(F)cc(F)cc2c1=O (racemic)	64 µg/mL (≈ 147 µM)	32 µg/mL (≈ 73.3 µM)	4 µg/mL (≈ 9.17 µM)	16 µg/mL (≈ 36.7 µM)	4 µg/mL (≈ 9.17 µM)	16 µg/mL (≈ 36.7 µM)	4 µg/mL (≈ 9.17 µM)	64 µg/mL (≈ 147 µM)	64 µg/mL (≈ 147 µM)	128 µg/mL (≈ 293 µM)	8 µg/mL (≈ 18.3 µM)	4 µg/mL (≈ 9.17 µM)
CCOC(=O)c1cn(CC(O)Cn2cnc([N+](=O)[O-])c2)c2c(F)cc(F)cc2c1=O (racemic)	16 µg/mL (≈ 37.9 µM)	8 µg/mL (≈ 18.9 µM)	2 µg/mL (≈ 4.74 µM)	32 µg/mL (≈ 75.8 µM)	4 µg/mL (≈ 9.47 µM)	16 µg/mL (≈ 37.9 µM)	4 µg/mL (≈ 9.47 µM)	64 µg/mL (≈ 152 µM)	128 µg/mL (≈ 303 µM)	32 µg/mL (≈ 75.8 µM)	4 µg/mL (≈ 9.47 µM)	8 µg/mL (≈ 18.9 µM)
CCOC(=O)c1cn(CC(O)Cn2cnc([N+](=O)[O-])c2)c2ccc(F)cc2c1=O (racemic)	32 µg/mL (≈ 79.1 µM)	8 µg/mL (≈ 19.8 µM)	32 µg/mL (≈ 79.1 µM)	16 µg/mL (≈ 39.6 µM)	4 µg/mL (≈ 9.89 µM)	32 µg/mL (≈ 79.1 µM)	8 µg/mL (≈ 19.8 µM)	16 µg/mL (≈ 39.6 µM)	16 µg/mL (≈ 39.6 µM)	32 µg/mL (≈ 79.1 µM)	32 µg/mL (≈ 79.1 µM)	16 µg/mL (≈ 39.6 µM)
CCOC(=O)c1cn(CC(O)Cn2cnc([N+](=O)[O-])c2)c2cc(Cl)c(F)cc2c1=O (racemic)	128 µg/mL (≈ 292 µM)	16 µg/mL (≈ 36.5 µM)	8 µg/mL (≈ 18.2 µM)	4 µg/mL (≈ 9.12 µM)	16 µg/mL (≈ 36.5 µM)	16 µg/mL (≈ 36.5 µM)	16 µg/mL (≈ 36.5 µM)	32 µg/mL (≈ 72.9 µM)	64 µg/mL (≈ 146 µM)	32 µg/mL (≈ 72.9 µM)	16 µg/mL (≈ 36.5 µM)	32 µg/mL (≈ 72.9 µM)
CCOC(=O)c1cn(CC(O)Cn2cnc([N+](=O)[O-])c2)c2ccc(C)cc2c1=O (racemic)	128 µg/mL (≈ 320 µM)	8 µg/mL (≈ 20 µM)	4 µg/mL (≈ 9.99 µM)	16 µg/mL (≈ 40 µM)	8 µg/mL (≈ 20 µM)	8 µg/mL (≈ 20 µM)	4 µg/mL (≈ 9.99 µM)	8 µg/mL (≈ 20 µM)	8 µg/mL (≈ 20 µM)	2 µg/mL (≈ 5 µM)	16 µg/mL (≈ 40 µM)	8 µg/mL (≈ 20 µM)
CCOC(=O)c1cn(CC(O)Cn2c([N+](=O)[O-])cnc2C)c2ccc(OC)cc2c1=O (racemic)	256 µg/mL (≈ 595 µM)	8 µg/mL (≈ 18.6 µM)	16 µg/mL (≈ 37.2 µM)	8 µg/mL (≈ 18.6 µM)	256 µg/mL (≈ 595 µM)	32 µg/mL (≈ 74.3 µM)	64 µg/mL (≈ 149 µM)	256 µg/mL (≈ 595 µM)	2 µg/mL (≈ 4.65 µM)	8 µg/mL (≈ 18.6 µM)	16 µg/mL (≈ 37.2 µM)	8 µg/mL (≈ 18.6 µM)
CCOC(=O)c1cn(CC2CO2)c2c(F)cc(F)cc2c1=O (racemic)	16 µg/mL (≈ 51.7 µM)	32 µg/mL (≈ 103 µM)	2 µg/mL (≈ 6.47 µM)	–	–	–	–	512 µg/mL (≈ 1660 µM)	–	–	–	–
